SUMO HTRF inh: inhibitors of in vitro SUMOylation cascade, primary screen, biochemical, HTRF, uHTS; SUMO-conjugating enzyme UBC9 (Homo sapiens), P63279; HTRF SUMOylation assay, SAE1/SAE2 + UBC9; inhibition, % at 35 µM; 290,000 tested, 0.36% active; AID 2006, 2009; in the data active = inhibition above about 50%, passing the limit was not always enough; inconclusive = no clear call, values can overlap the other calls
G6PDH counter: L. mesenteroides G6PDH inhibitors, counter-screen for G6PDH-coupled screening assays, biochemical, Leuconostoc mesenteroides enzyme. inhibition, % at 5 µM. AID 1020, 2008. 200,000 tested, 0.12% active. Purified L. mesenteroides G6PDH, diaphorase/resazurin coupled fluorescence, 45 min. glucose-6-phosphate dehydrogenase [Leuconostoc mesenteroides]; in the data active = inhibition above about 50%
Diaphorase inh: diaphorase inhibitors and chemical oxidizers, primary screen, counter-screen for diaphorase-coupled primary assays, biochemical, uHTS, resorufin fluorescence; diaphorase resazurin-to-resorufin fluorescence, NADH, 16 min; bacterial (C. kluyveri) enzyme, not human; inhibition, % at 20 µM; 190,000 tested, 0.69% active;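 active = primary screen inhibition at 20 µM above a set limit, cut at about 50% in these data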;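 note: plate controls were DMSO with full reaction for no effect and wells lacking NADH for full effect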
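Assay system: diaphorase enzyme from Clostridium kluyveri; Input: enzyme working solution with 0.14 U/mL diaphorase; Timing: 16 min at room temperature; Technique: resorufin fluorescence, excitation 544 nm, emission 590 nm; Benchmarks: positive control minus NADH, DMSO neutral control.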
p97 inhibitor: inhibitors of human p97 ATPase, primary screen, biochemical. recombinant p97 ATPase, Kinase-Glo ATP luminescence, 3 h. Transitional endoplasmic reticulum ATPase (Homo sapiens), P55072. AID 1481, 2009. inhibition, % at 8 µM. 220,000 tested, 0.42% active; in the data active = inhibition above about 15%;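 note: 0% = DMSO vehicle and 100% = wells lacking enzyme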
Target sequence (P55072 whole entry, looked up): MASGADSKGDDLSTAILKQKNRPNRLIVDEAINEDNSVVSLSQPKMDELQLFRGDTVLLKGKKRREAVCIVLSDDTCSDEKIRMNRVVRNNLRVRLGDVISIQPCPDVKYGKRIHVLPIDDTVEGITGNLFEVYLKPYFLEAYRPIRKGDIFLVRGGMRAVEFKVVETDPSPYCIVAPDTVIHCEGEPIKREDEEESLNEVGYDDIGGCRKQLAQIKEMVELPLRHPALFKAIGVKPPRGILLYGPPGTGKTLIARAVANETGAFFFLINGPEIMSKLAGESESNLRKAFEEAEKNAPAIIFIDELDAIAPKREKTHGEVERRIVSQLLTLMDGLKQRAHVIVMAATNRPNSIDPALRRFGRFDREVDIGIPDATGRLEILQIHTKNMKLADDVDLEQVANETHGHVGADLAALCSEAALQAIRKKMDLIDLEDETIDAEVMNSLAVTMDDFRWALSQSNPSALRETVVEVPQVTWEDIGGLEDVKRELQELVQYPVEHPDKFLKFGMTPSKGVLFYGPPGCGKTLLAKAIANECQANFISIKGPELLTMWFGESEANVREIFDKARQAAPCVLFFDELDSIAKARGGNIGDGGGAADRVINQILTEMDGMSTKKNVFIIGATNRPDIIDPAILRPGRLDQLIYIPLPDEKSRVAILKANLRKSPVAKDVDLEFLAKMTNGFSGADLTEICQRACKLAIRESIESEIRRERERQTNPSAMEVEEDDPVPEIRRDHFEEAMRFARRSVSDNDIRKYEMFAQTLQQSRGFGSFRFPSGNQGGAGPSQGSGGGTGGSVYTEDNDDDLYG
HKDC1 inh: HKDC1 hexokinase inhibitors, primary screen, biochemical, fluorescence, uHTS; Q2TB90; recombinant HKDC1, G6PDH/diaphorase resazurin coupled fluorescence; inhibition, % at 20 µM; 340,000 tested, 0.16% active; AID 493160, 2011;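 active = inhibition above about 35% when tested at 20 µM, limit read from the data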;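 note: plate controls were DMSO wells with enzyme for no effect and DMSO wells lacking enzyme for full effect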
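Material – in-house recombinant HK5 (HKDC1) enzyme · Quantity – HKDC1 at 5 µg/mL · Buffer or medium – pH 8.0 Tris buffer with 10 mM MgCl2 · Reagent – glucose with 1 mM ATP · Dosing – single 20 µM dose · Times – reaction time 90 min, room temperature, protected from light · Technique – resorufin fluorescence at 613 nm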
p97 confirm: p97 ATPase inhibitors, retest, confirmation, biochemical; shares compounds with p97 inhibitor; recombinant p97 ATPase, Kinase-Glo ATP luminescence; inhibition, % at 8 µM; 760 tested, 44% active;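 active = percent inhibition of p97 ATPase above a set limit, the primary screen's mean plus 3 SD, cut at about 15% in these data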;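 note: 0% = DMSO wells and 100% = wells lacking p97 protein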
Numbers without * were called inactive; u = inconclusive; x = no result shown. This is a sample that favours compounds with a hit; in the whole collection about 0.95% have one here.

SMILES	SUMO HTRF inh	G6PDH counter	Diaphorase inh	p97 inhibitor	HKDC1 inh	p97 confirm
Oc1ccc(/C=N/N2CCCCC2)c(O)c1O	5	x	x	x	-1	x
Cc1ccc(CCN2CC(C(=O)NCCCN3CCCCCC3)CC2=O)cc1 (centres undefined)	-1	2	-13	21*	-14	5
O=C(/C=C/c1cccc(Cl)c1)c1ccc([N+](=O)[O-])o1	x	x	x	x	61*	x
Cc1cc(C(=O)N/N=C/c2cc(Br)ccc2OC(=O)c2ccccc2Cl)n[nH]1	18	17	0	18*	-9	35*
CCOc1ccc(NC(=S)Nc2ccc3nsnc3c2)cc1	96	54*	54*	33*	7	30*
O=C(NC1CCCCCCC1)NC1CCCCC1	19	7	2	0	1	x
N/C(=N\NC(=O)c1cccc(F)c1)c1cc2ccccc2oc1=O	6	x	x	16*	-5	8
O=C(C#Cc1cccc([N+](=O)[O-])c1)c1ccccc1	8	-4	10	21*	x	25*
CCOC(=O)c1c(CC(C)C)csc1NC(C)=O	-9	-12	15	-2	-2	x
CCOc1ccc(N(C)S(=O)(=O)c2ccc(C)c(C(=O)Nc3nnc(C4CC4)s3)c2)cc1	x	x	x	x	5	x
O=S(=O)(O)c1cc(O)c2cc(Nc3ccccc3)ccc2c1	x	x	x	x	22	x
Cn1cccc1/C=C1\SC(=Nc2ccc(O)cc2)NC1=O	-4	x	x	16*	0	23*
O=C1CC(c2ccc(O)c(O)c2)Oc2cc(O)cc(O)c21 (centres undefined)	5	x	x	x	0	x
O=C(CSC(=S)N1CCOCC1)c1cc2ccccc2oc1=O	10	x	x	x	0	x
O=C(COc1coc(CN2CCc3ccccc3C2)cc1=O)Nc1ccccc1F	x	x	x	x	3	x
CC(C)Oc1ccc(CNC(=O)c2cc(S(=O)(=O)N3CCOCC3)cn2C)cc1	-19	x	x	x	-3	x
COc1cccc(N2CCN(C(=O)CCCCCNc3nc(=S)[nH]c4ccccc34)CC2)c1	7	-4	25	2	1	x
Cn1cccc1/C=C1\SC(=Nc2cccc(O)c2)NC1=O	10	x	x	16*	3	13
COc1cc(/C=N/N=C2/C(=O)Nc3ccccc32)ccc1O	3	-4	16	1	2	x
O=C(NCc1ccccc1)c1onc(CS(=O)(=O)c2ccccn2)c1C(=O)NCc1ccccc1	x	x	x	x	-4	x
N#C/C(=C(/O)c1cc2ccccc2o1)c1nc2ccccc2s1	23	x	x	26*	13	24*
Oc1cccc(NC(=S)N=Nc2c(O)[nH]c3ccc(Br)cc23)c1	-12	x	x	25*	-18	23*
Cn1cc(C(=O)c2ccc(Cl)cc2Cl)cc1C(=O)N/N=C(\N)COc1ccc(Cl)cc1	-43	x	x	18*	-26	20*
Oc1ccc(-c2nc3ccccc3s2)c(O)c1	12	x	x	17*	-2	13
Cc1ccc(-c2cc(C(=O)N3CCCCC3)c3ccccc3n2)cc1C	-4	x	x	x	-3	x
SMILES	SUMO HTRF inh	G6PDH counter	Diaphorase inh	p97 inhibitor	HKDC1 inh	p97 confirm
C=CCNCC(O)COc1ccc(C(C)=O)cc1OC (centres undefined)	5	x	x	18*	-6	10
CC(C)CN1C(=O)c2ccc(C(=O)Nc3ccc(OCC(=O)O)cc3)cc2C1=O	18	x	x	x	-5	x
c1nc(C2CCCCC2)cc2cc3c(cc12)OCO3	x	x	x	x	-3	x
Cc1ccc2[nH]c(=O)c(CN(CCCN(C)C)C(=O)Nc3ccc(F)cc3)cc2c1	-9	-4	2	16*	-5	4
CCOC(=O)c1[nH]c2ccccc2c1N=CN(C)C	x	x	x	3	-8	x
COc1ccc(-c2cc(N)n(S(=O)(=O)c3c(F)c(F)c(F)c(F)c3F)n2)cc1OC	-5	2	30	22*	24	26*
CC(C)Cc1nn2c(N)c(/C=C3\C=Nc4ccccc43)c(=O)nc2s1	22	4	7	16*	-4	12
CCOc1cccc2cc(C(=O)NCc3ccc(Cl)cc3)c(=N)oc12	16	x	x	x	-3	x
CCOC(=O)c1c(-c2ccccc2)csc1N1C(=O)Nc2ccccc2N1O	24	11	1	18*	-3	21*
Oc1ccc(N=Cc2ccc(O)c(O)c2)cc1	u	58*	61*	21*	25	13
CN(C(=S)Nc1cccnc1)c1ccc(O)cc1	64	12	43	18*	5	7
CN(C/C=C/c1ccccc1)Cc1cccc2ccccc12	x	x	x	x	-2	x
COc1ccc(NC(=S)Nc2ccc3nsnc3c2)cc1	97	57*	59*	38*	2	19*
CC(C)[C@H]1C(=O)Nc2ccccc2N1C(=O)N[C@@H](Cc1ccccc1)C(=O)N[C@H](C(=O)O)c1ccccc1	10	x	x	x	0	x
Cc1cc(SCC(=O)Nc2ccc(O)cc2)n2nc(C)c(-c3ccccc3)c2n1	6	x	x	24*	-1	8
COc1ccc(-c2[nH]c(-c3ccc(C)cc3)nc2SCC(=O)Nc2nccs2)cc1	-21	-52	16	5	-11	x
COc1ccc(OC)c2sc(NC(=O)CCSc3ccccc3)nc12	-13	-23	-6	5	-3	x
CCOC(=O)C1CCN(S(=O)(=O)c2cn(C)c(=O)n(C)c2=O)CC1	-4	31	-12	2	-9	x
CC(C)(C)C(=O)NC1CC2CCCC(C1)N2C(=O)Nc1ccccc1 (centres undefined)	16	x	x	x	-5	x
Cc1cc(NC(=O)OC2CCCCC2)ccc1[N+](=O)[O-]	-13	x	x	x	2	x
COc1ccc(OCC(=O)N/N=C/c2cccn2-c2cccc(C(=O)O)c2)cc1	x	x	x	x	-3	x
N#CCCn1[nH]c(-c2ccccc2)cc1=O	69*	-8	12	22*	-7	5
CN1C(=O)C2(c3ccccc31)C1CCCC=C1C(C#N)=C(N)C2(C#N)C#N (centres undefined)	1	12	14	17*	7	13
N#Cc1c(N)n(CCNC(=O)c2ccccc2)c2nc3ccccc3nc12	102	-6	12	3	0	x
Cc1ccc(S(=O)(=O)Nc2nc3c(s2)C(=O)CC(C)(C)C3)cc1	22	13	13	16*	6	5
S=C(Nc1ccc2nsnc2c1)NC1CCCCC1	94	56*	41	15*	15	6
